Test results from ChEMBL document CHEMBL2311478, “Macrolactonolides: a novel class of anti-inflammatory compounds” (Bioorg Med Chem, 2013).
Values after ≈ are worked out from the molar mass of the structure shown.

What was measured:
Assay type in all cases: functional
Streptococcus pyogenes [1] = assay: Antibacterial activity against efflux mediated macrolide-resistant Streptococcus pyogenes Finland 2 by broth microdilution method
Summary of the method: (§1)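 MICs by CLSI broth microdilution with double dilutions, except that Streptococcus medium used 5% horse serum in place of lysed blood. Bacteria were pre-grown on Columbia agar with 5% sheep blood (streptococci) or Mueller–Hinton agar (staphylococci).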

Streptococcus pneumoniae [2] = assay: Antibacterial activity against constitutive-resistant to macrolide, licosamide and streptogramin Streptococcus pneumoniae 58 Spain by broth microdilution method; summary of the method: as §1
Streptococcus pyogenes [3] = assay: Antibacterial activity against erythromycin susceptible Streptococcus pyogenes 3565 by broth microdilution method
Summary of the method: (§2)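 CLSI broth microdilution with double dilutions in 96-well plates. For streptococci, 5% horse serum replaced lysed blood in the medium. Inocula were grown on Columbia agar with 5% sheep blood for streptococci, Mueller–Hinton chocolate agar for H. influenzae, and Mueller–Hinton agar for staphylococci. Read-out is MIC in mg/L.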

Haemophilus influenzae = assay: Antibacterial activity against Haemophilus influenzae ATTC 49247 by broth microdilution method; summary of the method: as §2
Staphylococcus aureus [4] = assay: Antibacterial activity against inducible-resistant to macrolide, licosamide and streptogramin Staphylococcus aureus 90265/97 by broth microdilution method; summary of the method: as §1
Streptococcus pneumoniae [5] = assay: Antibacterial activity against inducible-resistant to macrolide, licosamide and streptogramin Streptococcus pneumoniae 134 GR-M by broth microdilution method; summary of the method: as §1
Streptococcus pneumoniae [6] = assay: Antibacterial activity against erythromycin susceptible Streptococcus pneumoniae SP 030 by broth microdilution method; summary of the method: as §2
Staphylococcus aureus [7] = assay: Antibacterial activity against Staphylococcus aureus ATCC 13709 by broth microdilution method; summary of the method: as §2
Streptococcus pyogenes [8] = assay: Antibacterial activity against constitutive-resistant to macrolide, licosamide and streptogramin Streptococcus pyogenes 166 GR-Micro by broth microdilution method; summary of the method: as §1
Enterococcus faecalis = assay: Antibacterial activity against Enterococcus faecalis ATCC 29213 by broth microdilution method; summary of the method: as §2
Staphylococcus aureus [9] = assay: Antibacterial activity against efflux mediated macrolide-resistant Staphylococcus aureus PK1 by broth microdilution method; summary of the method: as §1
Streptococcus pneumoniae [10] = assay: Antibacterial activity against efflux mediated macrolide-resistant Streptococcus pneumoniae Ci137 by broth microdilution method; summary of the method: as §1
Escherichia coli = assay: Antibacterial activity against Escherichia coli ATCC 25922 by broth microdilution method; summary of the method: as §2
Moraxella catarrhalis = assay: Antibacterial activity against Moraxella catarrhalis ATCC 23246 by broth microdilution method; summary of the method: as §2
Streptococcus pyogenes [11] = assay: Antibacterial activity against inducible-resistant to macrolide, licosamide and streptogramin Streptococcus pyogenes Finland 11 by broth microdilution method; summary of the method: as §1
Staphylococcus aureus [12] = assay: Antibacterial activity against constitutive-resistant to macrolide, licosamide and streptogramin Staphylococcus aureus PK2 by broth microdilution method; summary of the method: as §1

For `CC[C@H]1OC(=O)[C@H](C)[C@@H](O[C@H]2C[C@@](C)(OC)[C@@H](O)[C@H](C)O2)[C@H](C)[C@@H](O[C@@H]2O[C@H](C)C[C@H](N(C)C)[C@H]2O)[C@](C)(O)C[C@@H](C)CN(C)[C@H](C)[C@@H](O)[C@]1(C)O` [AZITHROMYCIN], the MIC (Streptococcus pyogenes [1]) was 8 µg/mL (≈ 10.7 µM), the MIC (Streptococcus pneumoniae [2]) was greater than 64 µg/mL and the MIC (Streptococcus pyogenes [3]) was no more than 0.125 µg/mL. It also gave an MIC (Haemophilus influenzae) of 1 µg/mL (≈ 1.34 µM), an MIC (Staphylococcus aureus [4]) greater than 64 µg/mL and an MIC (Streptococcus pneumoniae [5]) greater than 64 µg/mL. The MIC (Streptococcus pneumoniae [6]) was no more than 0.125 µg/mL, the MIC (Staphylococcus aureus [7]) was 0.5 µg/mL (≈ 0.668 µM) and the MIC (Streptococcus pyogenes [8]) was greater than 64 µg/mL. It also gave an MIC (Enterococcus faecalis) of 4 µg/mL (≈ 5.34 µM), an MIC (Staphylococcus aureus [9]) greater than 64 µg/mL and an MIC (Streptococcus pneumoniae [10]) of 8 µg/mL (≈ 10.7 µM). The MIC (Escherichia coli) was 2 µg/mL (≈ 2.67 µM), the MIC (Moraxella catarrhalis) was no more than 0.125 µg/mL and the MIC (Streptococcus pyogenes [11]) was 16 µg/mL (≈ 21.4 µM). It also gave an MIC (Staphylococcus aureus [12]) greater than 64 µg/mL.
